Experimental data from paper PMC5600458 (Biochemistry and Biophysics Reports, 2016).

Legend:
[1] = molecular target: T1, trypsin (Bos taurus, UniProt P00760); assay type: biochemical; conditions: pH 7.2
T1 sequence (P00760 24-246): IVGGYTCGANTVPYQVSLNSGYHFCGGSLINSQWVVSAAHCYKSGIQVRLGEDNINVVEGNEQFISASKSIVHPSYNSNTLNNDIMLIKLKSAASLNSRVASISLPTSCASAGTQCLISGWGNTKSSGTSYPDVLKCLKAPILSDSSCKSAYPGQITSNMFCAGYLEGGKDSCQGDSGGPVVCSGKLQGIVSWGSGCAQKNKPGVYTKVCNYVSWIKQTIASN
How it was run: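 Trypsin (78% active by p-nitrophenyl p-guanidobenzoate titration) hydrolysing α-N-benzoyl-L-arginine-p-nitroanilide at 25 °C, [S0] ≪ KM, in 0.1 M buffers (potassium phosphate at pH 7.2; sodium acetate at pH 5.0). At pH 7.2: 88.0 μM substrate, 0.17 μM trypsin, 3.3% DMSO. Inhibitor was added last. Initial rates were taken within 0.5–1 min and fitted to d[P]/dt = vo·Ki/([I]+Ki), ≥3 determinations. Effective molarity = KHK(obs)/KH1.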

[2] = Hydration constants by quantitative 13C NMR; assay type: physicochemical; conditions: pH 3.0, 13C NMR
[3] = 13C NMR of stability / Schiff base formation by the free glyoxal inhibitor; assay type: physicochemical
[4] = molecular target: T1, trypsin; assay: 13C NMR of trypsin catalysed breakdown of bound glyoxal inhibitor; assay type: biochemical; conditions: pH 7.2, in the presence of trypsin

Which “Tighter binding than Z-Lys-COOH” value [1] does the source give for `NC(N)=NCCC[C@H](NC(=O)OCc1ccccc1)C(=O)O` [Z-Arg-COOH] here?
Its value is ~ 2 fold.

Which “KH1obs, glyoxal aldehyde carbon” value [2] does the source give for `NCCCC[C@H](NC(=O)OCc1ccccc1)C(=O)[13CH]=O` [Z-Lys-CO^13CHO] here?
The value was 97±7.

And the “Stability of NMR signals” value ([3]; pH 3.0, 64 h at 25 °C)?
Its value is “no change in the intensity of the NMR signals”.

And the “t1/2 of decrease of inhibitor signals on storage” value ([3]; pH 3, storage ~1 year)?
Its value is 1850 ± 228 h.

And the “Half life of Schiff base formation” value ([3]; pH 7.2, 25 °C)?
Its value is 11.2 h.

And the “1st order rate constant of Schiff base formation” value ([3]; pH 7.2, 25 °C, 20 mM potassium phosphate buffer)?
Its value is 0.062 ± 0.016 h⁻¹.

What about the “Half life of Schiff base formation” value ([3]; pH 10.4) of the same molecule?
Its value is 0.15 h.

What about the “1st order rate constant of Schiff base formation” value ([3]; pH 10.4, 20 mM sodium bicarbonate buffer) of the same molecule?
Its value is 4.7 ± 0.7 h⁻¹.

And the “t1/2 of conversion of trypsin-bound inhibitor to α-hydroxycarboxylic acid” value [4]?
The value was 2.9 h.

What does the source list for `NCCCC[C@H](NC(=O)OCc1ccccc1)[13C](=O)C=O` [Z-Lys-^13COCHO]?
Half life of Schiff base formation allowing for pH 7.0 instead of 7.2 ([3]; corrected to pH 7.2): 14.5 h; Half life of Schiff base formation ([3]; pH 7.0): 23.0 h; 1st order rate constant of Schiff base formation ([3]; pH 7.0, 25 °C, 20 mM potassium phosphate buffer): 0.030±0.004 h^−^1
